Source: PubChem BioAssay
Calls of active or inactive are those of the source.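 How the source made its calls, unless noted: active means inhibition of the reporter signal at or above 50%; inactive means inhibition below 50%.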

Experiments:
[1] = inhibitors of TNFa-induced NFkB p65 translocation, primary screen, imaging, HUVEC, MLSMR starter and 10KST1 sets (AID 438;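 active means inhibition above 20% together with a positive visual image hit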;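 further: compound added about 3h40 before a 20 min TNFalpha stimulation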;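 on inhibition: signal is the nuclear over cytoplasmic p65 intensity ratio per well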); details: HUVEC TNFa-induced p65 nuclear translocation; cell count: measured here: nuclei count (cytotoxicity indicator), at 2.08 µM; inhibition: at 2 µM, stronger effect = higher value, 0% TNFa-plus-vehicle, 100% no-TNFa wells
[2] = reduction of polyQ htt aggregates in cells – imaging, exon1htt(103Q)mCFP cells, high-content imaging, primary screen (AID 483;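 active means visual image review flags a hit and inhibition of aggregation exceeds 20%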;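 further: compound exposure lasted 3 days before fixation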;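 on nuclei count: percent of the per-plate median nuclei count of sample wells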); details: exon1htt(103Q)mCFP cell line, aggregate imaging, at 2 µM; inhibition of aggregation: stronger effect = higher value; nuclei count: measured here: cell count, toxicity
[3] = endothelial E-selectin expression blockers – imaging, HUVEC, immunofluorescence, MLSMR starter and 10KST1 sets, primary screen (AID 487;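 active means visually confirmed hit in the image check and inhibition above 20%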;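 on inhibition: signal is fraction of cell area covered by stained E-selectin grains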;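 on nuclei count: 100% = median nuclei count of all wells on the same plate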); details: HUVEC TNFalpha-induced E-selectin immunofluorescence imaging, at 2 µM; inhibition: stronger effect = higher value; nuclei count: measured here: cell number, toxicity
[4] = molecular target: Voltage-gated potassium channel subunit beta-2 (Rattus norvegicus) (UniProt P62483); experiment: inhibitors of rat Kvbeta2 reductase activity – biochemical, NADPH fluorescence, primary screen (AID 622;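 active means fluorescence slope higher than the sample average by over 3 SD, cut at about -0.22 in these data, passing the limit was not always enough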;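 further: slope of raw intensity against log time taken from 70 to 1610 s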); details: recombinant KvBeta, 4-cyanobenzaldehyde reduction, at 10 µM, stronger effect = higher value
Chain of Voltage-gated potassium channel subunit beta-2 (Rattus norvegicus) (P62483 whole entry, looked up): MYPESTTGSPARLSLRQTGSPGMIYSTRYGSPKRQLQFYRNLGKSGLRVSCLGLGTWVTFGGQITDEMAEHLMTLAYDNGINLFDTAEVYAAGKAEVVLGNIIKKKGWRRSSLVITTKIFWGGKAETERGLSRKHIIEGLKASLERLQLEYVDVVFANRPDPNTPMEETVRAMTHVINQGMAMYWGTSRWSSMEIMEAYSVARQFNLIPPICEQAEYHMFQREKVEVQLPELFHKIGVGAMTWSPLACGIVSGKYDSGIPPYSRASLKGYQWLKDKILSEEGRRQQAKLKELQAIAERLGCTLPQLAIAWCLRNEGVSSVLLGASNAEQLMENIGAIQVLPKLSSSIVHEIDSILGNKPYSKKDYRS

[5] = molecular target: Voltage-gated potassium channel subunit beta-2 (Rattus norvegicus) (UniProt P62483); experiment: enhancers of rat Kvbeta2 NADPH turnover – biochemical, NADPH fluorescence, primary screen (AID 623;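 active means NADPH fluorescence slope more negative than the mean of all samples by about 3 SD, 99.7% confidence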;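 further: fluorescence intensity change per second fitted from 20 to 320 s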); details: Recombinant KvBeta, NADPH fluorescence decrease slope, 10 min; at 10 µM; stronger effect = lower value
[6] = molecular target: Muscarinic acetylcholine receptor M4 (Homo sapiens) (UniProt P08173); experiment: M4-linked GIRK flux change, two-sided – cell-based, HEK293 M4/GIRK, thallium flux, BTC-AM, M4 allosteric agonist project, primary screen (AID 625;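 active means fluorescence slope after compound addition differing from the mean of all tested samples at 99.7% confidence, mostly higher but some lower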;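 further: thallium influx through GIRK channels coupled to M4 in HEK293 cells with BTC-AM dye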); details: at 10 µM, actives lie on both sides
Chain of Muscarinic acetylcholine receptor M4 (Homo sapiens) (P08173 whole entry, looked up): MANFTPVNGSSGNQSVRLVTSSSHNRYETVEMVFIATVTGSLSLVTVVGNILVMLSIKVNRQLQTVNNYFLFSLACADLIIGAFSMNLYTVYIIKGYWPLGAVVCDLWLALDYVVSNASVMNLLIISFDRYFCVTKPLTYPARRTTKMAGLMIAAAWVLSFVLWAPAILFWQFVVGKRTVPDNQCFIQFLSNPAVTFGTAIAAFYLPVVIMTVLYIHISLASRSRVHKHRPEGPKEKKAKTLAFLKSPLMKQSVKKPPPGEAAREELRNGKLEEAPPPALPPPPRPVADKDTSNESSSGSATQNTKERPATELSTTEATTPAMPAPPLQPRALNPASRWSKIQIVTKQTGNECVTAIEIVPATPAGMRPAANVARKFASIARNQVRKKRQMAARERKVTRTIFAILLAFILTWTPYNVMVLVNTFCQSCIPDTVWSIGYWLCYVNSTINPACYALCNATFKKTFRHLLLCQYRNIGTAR
Outline: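 System: HEK293 cells with M4 receptor and GIRK channels | Incubation: Cells overnight at 37 °C, BTC-AM loading 1 h, reads 2 min total | Technique: Kinetic BTC-AM fluorescence sampled at 1 Hz, 10 s pre-addition baseline | Measure: Post-addition slope, 15–24 s, of baseline-normalized fluorescence | Control set: Carbachol positive, DMSO negative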

[7] = blockers of RIG-like receptor reporter activation – cell-based, Sendai virus stimulus, luciferase, 10K MLSCN set, TLR/RLR signaling modifier project, primary screen (AID 602276;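 active means inhibition at or above 50% at 10 µM; inactive means inhibition below 50%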;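 further: firefly luciferase from ISG56 promoter only with Renilla not read in this screen; 0% = Sendai virus plus DMSO and 100% = medium plus DMSO without virus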); details: HEK293 RL24 IRF3 luciferase reporter, at 10 µM, stronger effect = higher value
[8] = TLR3 IRF3 reporter activation blockers – cell-based, poly I:C stimulus, luciferase, 10K MLSCN set, primary screen (AID 602277); details: HEK293-TLR3 RL24 IRF3 luciferase reporter, at 10 µM, stronger effect = higher value

Compound	cell count [1]	inhibition [1]	inhibition of aggregation [2]	nuclei count [2] [%]	inhibition [3]	nuclei count [3] [%]	fluorescence slope [4]	NADPH fluorescence slope [5]	fluorescence slope [6]	inhibition [7]	inhibition [8]
O=S1(=O)C=CC(Nc2cccc(Cl)c2)C1 (centres undefined)	682	-1% (inactive)	-6.1% (inactive)	97.2	-7.5% (inactive)	98.1	-0.447 (inactive)	-6.1e-05 (inactive)	0.0065 (inactive)	22.9% (inactive)	30.3% (inactive)
COC(=O)c1c(N)n(-c2cc(OC)cc(OC)c2)c2nc3ccccc3nc12	700	9.4% (inactive)	2.3% (inactive)	84.9	28.6% (inactive)	80	-0.0659 (inactive)	-2.3e-05 (inactive)	0.00491 (inactive)	2.96% (inactive)	-6.82% (inactive)
CCCCNS(=O)(=O)c1ccc(OC)c2ncccc12	568	4.1% (inactive)	16.3% (inactive)	115	-1.9% (inactive)	93	-0.337 (inactive)	-4.1e-05 (inactive)	0.00627 (inactive)	-12.5% (inactive)	-11.5% (inactive)
CCOc1ccc(-c2noc(-c3ccncc3)n2)cc1OCC	807	1.7% (inactive)	33.6% (inactive)	106	-21.2% (inactive)	117	-0.533 (inactive)	4e-05 (inactive)	0.023 (active)	4.12% (inactive)	-4.62% (inactive)
Cc1ccc(C)c(N2C(=O)CN=C2Nc2ccccc2Cl)c1	441	14.6% (inactive)	0.8% (inactive)	96.7	18.2% (inactive)	113	-0.577 (inactive)	-4.1e-05 (inactive)	0.00593 (inactive)	13% (inactive)	24.3% (inactive)
CCOC(=O)c1c(C)oc2ccc(O)c(CN3CCCCC3)c12	376	-0.9% (inactive)	-42.7% (inactive)	102	-90.5% (inactive)	81.7	-0.383 (inactive)	2.5e-05 (inactive)	0.00399 (inactive)	17.3% (inactive)	31.7% (inactive)
CCOc1cc(C(=O)NCC2CCCO2)cc(OCC)c1OCC (centres undefined)	430	-9.3% (inactive)	-3.9% (inactive)	106	-133% (inactive)	102	-0.213 (inactive)	-3.4e-05 (inactive)	0.00818 (inactive)	15.1% (inactive)	9.52% (inactive)
Cc1ccc(C(=O)OCC(=O)c2ccc(Cl)s2)s1	654	-24.7% (inactive)	10.6% (inactive)	86	-13.1% (inactive)	121	-0.454 (inactive)	0.000104 (inactive)	0.00572 (inactive)	-26% (inactive)	-58% (inactive)
Clc1ccc(Cl)c(-c2nn3c(COc4ccccc4)nnc3s2)c1	678	-5% (inactive)	-9.4% (inactive)	104	-81.1% (inactive)	139	-0.546 (inactive)	-2.8e-05 (inactive)	0.00451 (inactive)	23.3% (inactive)	23.2% (inactive)
Cc1cc2ncn(C(=O)N3CCOCC3)c2cc1C	309	-2.5% (inactive)	27.9% (inactive)	97.2	-61.7% (inactive)	122	-0.572 (inactive)	-3.6e-05 (inactive)	0.00619 (inactive)	4.38% (inactive)	3.06% (inactive)
ON=C1/C(=N\O)CC2(C/C1=N/O)OCCO2	408	2.2% (inactive)	22.4% (inactive)	69.5	7.1% (inactive)	89.7	-0.532 (inactive)	-3.5e-05 (inactive)	0.00423 (inactive)	17% (inactive)	4.87% (inactive)
C=CCn1cc(C(=O)NCCOC)c(=O)c2cc(S(=O)(=O)N(CC)CC)ccc21	580	-15.8% (inactive)	7.1% (inactive)	81.2	-11.3% (inactive)	115	-0.607 (inactive)	1.4e-05 (inactive)	0.00635 (inactive)	7.34% (inactive)	17.4% (inactive)
COc1ccc2c(c1)Sc1ccccc1N2CCN(C)C	676	-8.8% (inactive)	2.5% (inactive)	117	-11.3% (inactive)	103	-0.573 (inactive)	-2.9e-05 (inactive)	0.00495 (inactive)	8.63% (inactive)	14.5% (inactive)
Nc1nnc(SCC(=O)N2CCN(c3ccccc3)CC2)n1-c1ccccc1	774	-11.4% (inactive)	2% (inactive)	99.4	-82% (inactive)	111	-0.572 (inactive)	-3.7e-05 (inactive)	0.00636 (inactive)	10.7% (inactive)	21.1% (inactive)
COc1ccc(CC(=O)Nc2c3c(nn2-c2cccc(Cl)c2)CS(=O)(=O)C3)cc1	785	-11.6% (inactive)	-2.4% (inactive)	98.5	-28.2% (inactive)	107	-0.529 (inactive)	1.2e-05 (inactive)	0.00322 (inactive)	19.7% (inactive)	20.9% (inactive)
COc1ccc(CC(NC(C)=O)C(=O)NC2CCN(c3nc(C)cc(C)c3C#N)CC2)c(OC)c1 (centres undefined)	750	-7.4% (inactive)	-12.3% (inactive)	121	-32.4% (inactive)	112	-0.341 (inactive)	-1.7e-05 (inactive)	0.00702 (inactive)	-9.6% (inactive)	-9.61% (inactive)
Cn1c(SCc2cccc3ccccc23)nnc1-c1ccco1	574	1.6% (inactive)	3.5% (inactive)	101	-63% (inactive)	103	-0.545 (inactive)	2.1e-05 (inactive)	0.00593 (inactive)	-8.19% (inactive)	-65.7% (inactive)
O=C(Cn1c(=O)n(Cc2ccc3c(c2)OCO3)c(=O)c2ccccc21)N1CCCc2ccccc21	680	-6.8% (inactive)	-11.1% (inactive)	87.9	-22.2% (inactive)	109	-0.595 (inactive)	-6.4e-06 (inactive)	0.00433 (inactive)	21.3% (inactive)	26.4% (inactive)
COc1ccccc1NC1=C(C)C(=O)CC1	537	10.5% (inactive)	7.8% (inactive)	88.4	-5.6% (inactive)	102	-0.246 (inactive)	-3e-05 (inactive)	0.00566 (inactive)	19.4% (inactive)	34% (inactive)
CCn1c(SCC(=O)NCc2ccco2)nc2c(c1=O)SC(C)C2 (centres undefined)	368	8.3% (inactive)	-2.9% (inactive)	101	-14.8% (inactive)	115	-0.4 (inactive)	-0.000131 (inactive)	0.0058 (inactive)	4.07% (inactive)	9.1% (inactive)
CSc1nsc(SCC(=O)N2CCc3ccccc32)n1	296	-3.5% (inactive)	22.6% (inactive)	83.6	-98.3% (inactive)	112	-0.451 (inactive)	1.5e-05 (inactive)	0.005 (inactive)	5.46% (inactive)	-2.99% (inactive)
O=C(Nc1ccc(Cc2ccncc2)cc1)C1CC1	447	2.9% (inactive)	-6.1% (inactive)	100	-33.5% (inactive)	118	-0.605 (inactive)	2.8e-05 (inactive)	0.00686 (inactive)	7.94% (inactive)	15.6% (inactive)
CNC(=O)CSc1nnc(-c2cc(C)cc(C)c2)o1	669	-5% (inactive)	0.4% (inactive)	123	-34.6% (inactive)	124	-0.547 (inactive)	-3.9e-05 (inactive)	0.00519 (inactive)	4.57% (inactive)	-12.1% (inactive)
Cn1c(COc2ccccc2)nnc1SCC(=O)Nc1ccc(N2CCOCC2)c(Cl)c1	497	-6.9% (inactive)	-10.9% (inactive)	102	-6.4% (inactive)	102	-0.477 (inactive)	-6.6e-05 (inactive)	0.00548 (inactive)	13.5% (inactive)	17.5% (inactive)
FC(F)Sc1nnc(-c2cccs2)n1-c1ccccc1	824	-5% (inactive)	-10.1% (inactive)	95.3	-146% (inactive)	122	-0.532 (inactive)	-3.2e-05 (inactive)	0.00612 (inactive)	17.7% (inactive)	31% (inactive)
CCn1cc(C(=O)OCC(=O)OC2CC(C)CCC2C(C)C)c(=O)c2ccc(C)nc21 (centres undefined)	519	-21.2% (inactive)	2.5% (inactive)	92.5	26.8% (inactive)	104	-0.416 (inactive)	-0.000351 (inactive)	0.00567 (inactive)	18.5% (inactive)	5.31% (inactive)
CCOC(=O)c1ccccc1NC(=O)COC(=O)C1=COCCO1	595	-3.1% (inactive)	14% (inactive)	61.5	-92% (inactive)	95.5	-0.286 (inactive)	-3.3e-05 (inactive)	0.00593 (inactive)	15.1% (inactive)	2.55% (inactive)
CCS(=O)(=O)c1nc2ccccc2n1CC(=O)N1CCCCC1	507	9.7% (inactive)	-6.2% (inactive)	89.2	-32.9% (inactive)	99.3	-0.425 (inactive)	-2.1e-05 (inactive)	0.00578 (inactive)	17.6% (inactive)	27% (inactive)
Cc1c(NC(=O)C(C)OC(=O)C(NC(=O)c2ccco2)C(C)C)c(=O)n(-c2ccccc2)n1C (centres undefined)	419	-8% (inactive)	-12.5% (inactive)	105	-25.3% (inactive)	106	-0.276 (inactive)	-5.3e-05 (inactive)	0.00712 (inactive)	10.2% (inactive)	14.1% (inactive)
